# Hits are enriched below; roughly 1.7% of the tested compounds scored in any of these assays.
# Vif inh: HIV Vif inhibition | HEK293T cells, Vif self-association by quenched fluorescence, imaging, 24 h | inhibition, % at 7.49 µM | actives 0.35% (n = 340,000) | AID 602346; in the data active means inhibition above about 50%, passing the limit was not always enough; inconclusive means no clear call, values can overlap the other calls; inactive means below about 31%
# DSG3 Ab inh: blocks pemphigus antibody binding to human desmoglein-3 | P32926 | DSG3-coupled beads, scFv-anti-DSG3-GFP binding, flow cytometry; active compounds read low | binding (percent of control), % at 10 µM | actives 0.48% (n = 310,000) | AID 588358;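 active means binding more than 3 SD below its plate's average and above zero; inconclusive means below that plate limit but binding exactly zero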;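 further: hits lower antibody fragment binding to DSG3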
# Target sequence (P32926 whole entry, looked up, the tested form may be a part): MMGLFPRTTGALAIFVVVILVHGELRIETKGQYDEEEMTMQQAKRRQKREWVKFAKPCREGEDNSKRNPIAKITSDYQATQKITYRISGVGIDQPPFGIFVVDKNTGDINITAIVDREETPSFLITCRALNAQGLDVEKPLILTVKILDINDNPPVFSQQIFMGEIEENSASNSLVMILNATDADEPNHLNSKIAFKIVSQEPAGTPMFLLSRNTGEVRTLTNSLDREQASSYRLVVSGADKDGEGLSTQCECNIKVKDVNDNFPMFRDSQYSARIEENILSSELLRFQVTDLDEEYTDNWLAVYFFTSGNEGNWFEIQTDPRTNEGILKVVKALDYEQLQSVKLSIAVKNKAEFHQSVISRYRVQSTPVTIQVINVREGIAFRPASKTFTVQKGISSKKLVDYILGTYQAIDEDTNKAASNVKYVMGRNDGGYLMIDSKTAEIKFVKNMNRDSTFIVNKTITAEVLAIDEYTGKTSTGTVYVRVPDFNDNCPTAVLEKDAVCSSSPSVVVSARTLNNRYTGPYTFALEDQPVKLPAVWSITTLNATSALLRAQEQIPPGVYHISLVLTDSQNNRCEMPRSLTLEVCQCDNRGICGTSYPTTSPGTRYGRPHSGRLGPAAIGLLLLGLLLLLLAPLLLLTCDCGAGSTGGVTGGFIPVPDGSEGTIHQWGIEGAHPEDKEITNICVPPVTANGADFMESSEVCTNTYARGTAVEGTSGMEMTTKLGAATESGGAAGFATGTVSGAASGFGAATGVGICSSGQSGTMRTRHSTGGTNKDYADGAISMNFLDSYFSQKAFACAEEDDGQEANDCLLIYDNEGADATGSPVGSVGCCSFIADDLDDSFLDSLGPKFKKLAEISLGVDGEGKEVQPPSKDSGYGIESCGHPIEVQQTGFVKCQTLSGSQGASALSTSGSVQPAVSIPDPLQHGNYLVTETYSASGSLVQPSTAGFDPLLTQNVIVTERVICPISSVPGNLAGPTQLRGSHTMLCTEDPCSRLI
# T cell modulator: modulates CD8 T cell binding to vesicles | 2C CD8+ T cell-vesicle binding, flow cytometry; active compounds read low | response (vesicle binding), % at 7 µM | actives 0.068% (n = 330,000) | AID 2052;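 active means response, share of CD8 T cells binding vesicles, and their 90th percentile fluorescence all below set limits, cut at about 80% in these data, passing the limit was not always enough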;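 further: values below 100% mean blocked vesicle binding to the CD8+ T cells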
#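 Material: 2C TCR transgenic mouse naive CD8+ T cells, MACS-purified. Also added: QL9-charged Drosophila Ld/ICAM-1/B7-1 vesicles. Timing: binding 1.5 h at 37 °C. Measured by: high-throughput flow cytometry with anti-B7-1 and anti-CD8 staining. Read-out: percent CD8+ FL2 mean versus row control. Controls: Unloaded micro-vesicles (low), QL9 vesicles with 0.7% DMSO (high).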
# Myeloid diff 2: myeloid differentiation induction; ER-HoxA9 myeloid progenitors, lysozyme-GFP differentiation, flow cytometry; actives 1% (n = 360,000); calls only at 10 µM;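 active means normalized GFP-positive differentiation at or above the plate's own cutoff, the solvent-only control mean plus 3 SD; inconclusive means no clear call, values can overlap the other calls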;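 further: cells exposed to compound for four days before flow analysis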
# Numbers stand for hits; – = inactive; ? = inconclusive; · = no result shown; + = active, no number.
SMILES,Vif inh,DSG3 Ab inh,T cell modulator,Myeloid diff 2
COc1ccc(NC(=O)CN2CCC(n3c(C)nc4cc(F)ccc43)CC2)c(OC)c1,·,·,–,–
Cc1cc2c(Nc3ccccc3)ncnc2s1,–,–,–,–
O=C(CNc1cc(S(=O)(=O)N2CCOCC2)ccc1N1CCCC1)Nc1ccc(Cl)cc1F,·,–,·,–
O=C(c1cc(-c2ccncc2)nc2ccccc12)N1CCN(Cc2ccccc2)CC1,51,–,–,–
O=C(NCCc1ccc(F)cc1)c1cccc2c1C(=O)c1ccc(N3CCC(Cc4ccccc4)CC3)cc1S2(=O)=O,–,–,–,+
COC(=O)c1ccc(CSc2nc3c(c(=O)n2-c2ccc(Br)cc2)SCC3)o1,–,–,–,+
CC1(C(=O)NS(=O)(=O)c2cccc(C#N)c2)CCN1C(=O)Cc1cc(F)ccc1F (stereo unspecified),–,·,·,–
c1coc(CSSCc2ccco2)c1,–,·,–,–
CCN(CC)CC(=O)Nc1ccc(-c2nc3cc(NC(=O)CN(CC)CC)ccc3o2)cc1,–,–,–,–
CCOC(=O)C1CCN(C(=O)CN2C(=O)c3ccccc3S2(=O)=O)CC1,–,–,0.0,–
COC(=O)c1ccccc1NC(=O)Cn1cnc2cc(C)c(C)cc21,71,–,–,–
Cc1ccc(CN2CCN(C(=O)c3ccncc3)CC2)cc1,–,62,–,–
CC(=O)C1CCC2C3CC=C4CC(SC(=N)N)CCC4(C)C3CCC12C (stereo unspecified),–,–,·,–
COC(=O)c1ccccc1COn1c(=O)c[n+]([O-])c2ccccc21,–,–,–,+
C/C=C/C(=O)OCC(=O)Nc1ccccc1Br,–,–,–,–
COC(=O)C(C)Sc1nc(NCc2ccccc2)nc(N(C)C)n1 (stereo unspecified),–,84,–,–
CCCNC(=O)c1cc(C2CCCN(S(=O)(=O)c3cccs3)C2)on1 (stereo unspecified),–,·,·,–
O=C(O)c1cccc(-n2sc3ccccc3c2=O)c1,–,60.8,–,–
c1ccc(Nc2nc(-c3ccccc3)ns2)cc1,–,58,–,·
Cc1ccc2nc(SCC(=O)c3c[nH]c4ccccc34)[nH]c2c1,–,–,–,+
C=C1C(=O)[C@]23C[C@H]1CCC2[C@]1(C)C(=O)CC[C@@](C)(C(=O)O)C1C[C@@H]3O (stereo partly specified),–,·,·,+
Cc1ccc(Sc2ncccc2COC(=O)Nc2c(C)cccc2C)cc1,–,3.0,–,–
CCOC(=O)C1=CCN(S(=O)(=O)c2ccccc2C)C1c1ccc(Cl)cc1 (stereo unspecified),–,·,·,–
Cc1ccc2c(c1)N(CC(=O)N1CCOCC1)C(=O)C(C)O2 (stereo unspecified),–,–,–,–
CC1(C)CC(=O)C(/C=N/n2c(C(F)(F)F)nc3ccccc3c2=O)=C(O)C1,85,–,–,–
SMILES,Vif inh,DSG3 Ab inh,T cell modulator,Myeloid diff 2
CCC/C(C#Cc1cc(OC)cc(OC)c1)=C1/c2ccccc2C(=O)N1c1ccccc1,–,·,–,–
Cc1ccc2c(c1)CCCN2CC(=O)Nc1cc(S(=O)(=O)N2CCCC2)ccc1Cl,–,–,–,+
NC(=O)c1ccc(N=Nc2c(O)c3ccccc3[nH]c2=O)cc1,·,·,–,·
CCN1CCN(c2cc(C)c3cc(NC(=S)N4CCCC(C)C4)ccc3n2)CC1 (stereo unspecified),·,–,–,+
COc1ccc(C)cc1N(C(=O)c1ccco1)C(C(=O)NC1CCCC1)c1ccc(N2CCOCC2)cc1 (stereo unspecified),–,·,–,+
COC(=O)c1ccccc1NC(=O)Cn1cnc2c(cnn2-c2ccc(C)c(C)c2)c1=O,·,·,–,·
CC(C)(C)c1ccc(C2C(C#N)=C(N)Oc3n[nH]c(-c4cccnc4)c32)cc1 (stereo unspecified),·,14.8,–,–
Cc1nn(CC(=O)Nc2ccccc2)c(=O)c2ccccc12,–,–,–,–
Cc1cc2c(NCCc3ccccc3)ncnc2s1,–,–,–,+
FC(F)(F)c1ccccc1Cc1c(-c2cccc(Br)c2)nc2ccc(Br)cn12,·,·,·,–
Cc1nn(C)c(C(=O)Nc2ccn(Cc3c(F)c(F)cc(F)c3F)n2)c1[N+](=O)[O-],·,–,–,+
COc1cc(/C=C/c2sc3ccccc3[n+]2CCCS(=O)(=O)[O-])ccc1O,–,–,–,–
CC1CCN(c2ccc3c(c2)S(=O)(=O)c2cccc(C(=O)NCc4cccc(F)c4)c2C3=O)CC1,–,–,–,–
CCOc1ccc(N(CC(=O)NCCc2ccccc2)C(=O)CCC(=O)Nc2cc(C)ccn2)cc1,–,·,–,+
CCCCn1nc(NC(=O)CC(C)C)c2cc3cc(OC)ccc3nc21,–,–,–,–
Cc1cccc2c(=O)n(C(=O)c3ccccc3)c(N)nc12,–,–,·,–
O=C(CCc1nnc2ccc(NCc3ccco3)nn12)N1CCN(c2ccccc2)CC1,–,–,–,?
Cc1[nH]c2ccccc2c1C(=O)C(=O)Nc1ccc2c(c1)OCO2,–,–,–,–
CCCCCCn1cc(CN2CC(N3CCSCC3)CS2(=O)=O)nn1 (stereo unspecified),·,·,·,–
COc1cc(-c2cnc3c(NC=O)cc(-c4ccccc4)cn23)cc(OC)c1OC,74,·,·,–
Cn1c(=O)[nH]c(=O)c2c1nc(N1CCN(Cc3ccccc3)CC1)n2CCSc1ncccn1,–,–,–,+
CCc1nc2ccc(C(=O)N(C)Cc3ccco3)cn2c1N(C)Cc1ccc(OC)cc1,–,·,·,–
CCN(CC)CCN1CCN(c2cncc(-c3ccc4ccccc4c3)n2)CC1,–,·,·,–
COc1ccc2c(c1)-c1c(sn(-c3ccc(OC)c(OC)c3)c1=S)C(C)(C)N2,·,–,70.3,–
O=C1c2c(O)cccc2Cc2cccc(O)c21,–,63.8,–,–
SMILES,Vif inh,DSG3 Ab inh,T cell modulator,Myeloid diff 2
CC(C)C(=O)NNC(=O)CSc1nc(C2CCCCC2)nc2ccccc12,–,–,–,–
Cc1ncoc1C(=O)N1CCCC(C(=O)c2ccc(Oc3ccccc3)cc2)C1 (stereo unspecified),61.4,–,–,–
CC1=C(C(=O)Nc2ccccc2C(=O)NC2CCC(C)CC2)SCCO1 (stereo unspecified),–,·,–,+
CCOc1ccc2nc(N3C(=O)/C(=C/c4ccccc4)NC3=S)sc2c1,–,–,–,–
COc1ccc(S(=O)(=O)NC2(C(F)(F)F)NC(=O)N(CCc3ccccc3)C2=O)cc1 (stereo unspecified),55,–,–,–
C[C@@H]1CN([C@@H](C)CO)C(=O)c2cc(Br)cnc2O[C@H]1CN(C)C(=O)c1ccccc1F,–,–,·,–
CNC(=S)NCCc1ccc(OC)c(OC)c1,–,–,–,–
Cc1nn(-c2ncc(C(F)(F)F)cc2Cl)c(=O)n1-c1c(F)cccc1F,–,–,–,–
COc1ccc(/C=C/C(=O)NC(=S)NNC(=O)c2cccs2)cc1,67,–,–,–
Cc1ccc2c(c1)NC(=O)C(CC(=O)NCCCN1CCCCC1)O2 (stereo unspecified),–,–,–,–
O=C(CCCN1C(=O)c2ccccc2C1=O)Nc1nncs1,60,–,–,–
Cc1ccc(Cc2c(C)[nH]c(=S)[nH]c2=O)cc1,–,–,–,–
CCN(CC)C(=O)c1cccc(NC(=O)CC23CC4CC(CC(C4)C2)C3)c1,–,·,–,+
CCc1ccccc1NC(=S)N1CCN(c2cccc(OC)c2)CC1,–,–,–,–
COc1ccc(CCN(C)CC(O)c2ccccc2)cc1OC (stereo unspecified),–,–,–,–
CC1CCC(NC(=O)COC(=O)c2cccnc2Cl)CC1 (stereo unspecified),–,–,–,–

# Compound activity from PubChem BioAssay.
